Compound activity (PubChem)
PKD1 kinase inh: inhibitors of human PKD1 kinase, biochemical, fluorescence polarization; Serine/threonine-protein kinase D1 (Homo sapiens), Q15139; inhibition, % (no concentration beside the values); PKD1 kinase fluorescence polarization assay; AID 797, 2007; 200,000 compounds, 0.056% hits; in the data active = inhibition above about 50%
Rad51 HR inh: human RAD51 strand exchange inhibitors, primary screen, biochemical, fluorescence | DNA repair protein RAD51 homolog 1 (Homo sapiens), Q06609 | inhibition, % at 10 µM | hRad51 DNA strand exchange, fluorescence dequenching | 200,000 compounds, 0.085% hits;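 active = inhibition above 40% at the single screening dose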;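 also: 0% = DMSO control wells and 100% = blanks with heterologous ssDNA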
Target sequence (Q06609 whole entry, looked up): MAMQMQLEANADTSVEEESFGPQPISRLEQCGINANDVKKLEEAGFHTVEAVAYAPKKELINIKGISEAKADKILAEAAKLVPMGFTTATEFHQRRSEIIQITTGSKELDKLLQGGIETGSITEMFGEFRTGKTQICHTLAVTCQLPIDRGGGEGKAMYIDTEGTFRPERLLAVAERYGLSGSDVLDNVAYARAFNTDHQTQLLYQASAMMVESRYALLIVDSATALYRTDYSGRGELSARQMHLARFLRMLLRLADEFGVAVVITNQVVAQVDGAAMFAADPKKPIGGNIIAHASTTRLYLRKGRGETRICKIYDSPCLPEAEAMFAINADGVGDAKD
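Material: Human Rad51 nucleoprotein filaments preassembled on unlabelled ssDNA | Also added: Labelled 47-mer dsDNA for strand exchange | Dosing: Single dose, 10 µM final compound | Schedule: 30-min compound preincubation and 15-min exchange, both room temperature | Technique: Fluorescence dequenching at 485/520 nm | Measure: Percent inhibition relative to plate controls and blanks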
PERK inh: block of dimerizer-induced PERK translation repression, primary screen, PERK inhibitor project, CHO PERK-DD cells, SEAP luminescence, HTS; Eukaryotic translation initiation factor 2-alpha kinase 3 (Homo sapiens), Q9NZJ5; CHO PERK-DD fusion, SEAP luminescence translation reporter; inhibition, % at 5.6 µM; 220,000 compounds, 0.17% hits;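 active = inhibition above the mean inhibition of all tested compounds plus 3 SD, set separately per screening campaign, cut at about 2.9% in these data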;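 also: PERK kinase domain activated by AP20187 dimerizer at 100 nM; 0% = DMSO with dimerizer and 100% = rapamycin at 8.4 µM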
H9c2 TAG inh: inhibitors of triacylglycerol accumulation, primary screen, cell-based, uHTS, fluorescence, H9c2; inhibition, % at 12.5 µM; H9c2 cells, Nile Red lipid (TAG) fluorescence; cells loaded with 200 µM oleic acid; 230,000 compounds, 0.66% hits;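 active = pattern-corrected inhibition of lipid staining of at least 50% with the nuclear-stain viability signal not falling by more than 50%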;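 also: 0% = DMSO wells and 100% = triacsin C control wells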
Hck-Nef inh: inhibitors of Nef-activated human Hck kinase, primary screen, biochemical, Z-Lyte FRET, 384-well, Hck-YEEI | 220,000 compounds, 0.68% hits | inhibition, % at 20 µM | Recombinant Hck-YEEI plus Nef, Z-Lyte FRET kinase assay | AID 463187, 2010;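 active = Hck-Nef kinase inhibition above about 50%, limit read from the data; inactive = inhibition below that limit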;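 also: 0% = DMSO with Hck plus Nef and 100% = Hck alone without Nef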
MDM2 E3 inh: MDM2-luciferase reporter signal enhancers, primary screen, MDM2 E3 ligase inhibitor project, cell-based, luminescence, 1536-well | E3 ubiquitin-protein ligase Mdm2 (Homo sapiens), Q00987 | cell-based MDM2 ubiquitination luciferase reporter, 2 h; 0 = plate control, 100 = twice control, blank-subtracted | signal enhancement, % at 5 µM | 210,000 compounds, 0.11% hits;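 active = signal enhancement of 30% or more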;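 also: luminescence tracks abundance of the self-degrading MDM2-luciferase fusion protein; higher signal means inhibition of MDM2 E3 ligase activity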
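System: stable MDM2–luciferase fusion reporter cells / Input: 2000 cells seeded into each well / Schedule: 4 h settle plus 2 h compound, 37 °C / Compound: single-point 5 µM / Buffer or medium: cells held in DMEM / Benchmarks: control and blank well means / Evaluation: percent signal gain over controls, blank-subtracted / Measured by: luciferase luminescence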
TAG conf: triacylglycerol accumulation inhibitors, retest, confirmation, cell-based, single concentration, Nile Red fluorescence, H9c2 | shares compounds with H9c2 TAG inh | H9c2 lipid accumulation; cells loaded with 200 µM oleic acid | inhibition, % at 12.5 µM | 990 compounds, 71% hits | AID 651629, 2012;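 active = mean inhibition across replicates of 40% or more; inactive = mean inhibition below 40%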;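 also: plate controls were DMSO only wells for no effect and Triacsin C treated wells for full effect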
* hit, by the source's call; / = not tested or not shown. Shown are actives, neighbours in structure and some others; about 1.3% of the full set was active somewhere.

SMILES	PKD1 kinase inh	Rad51 HR inh	PERK inh	H9c2 TAG inh	Hck-Nef inh	MDM2 E3 inh	TAG conf
COc1ccc2c(c1)C(c1ccc(Cl)cc1)NC(=O)C2 (stereo unspecified)	/	/	/	9	/	/	/
O=C(Cc1ccccn1)c1ccc(Cl)cc1	/	/	/	-13	/	/	/
CCOc1ccccc1NC(=O)C(CC(C)C)NC(=O)C1CCCCC1 (stereo unspecified)	-8	0	0	51*	2	2	35
CCOC(=O)C1=CN(Cc2cccc(F)c2)S(=O)(=O)N(CC)C1c1ccc(C(F)(F)F)cc1 (stereo unspecified)	/	/	/	-4	/	/	/
O=C(NC(=S)NCCc1ccccc1)C1CCCCC1	10	-2	-1	-7	0	-17	/
CCc1ccc(S(=O)(=O)NCC2(N3CCOCC3)CCCCC2)cc1	/	/	/	7	/	/	/
CCCCC(=NCCc1c(C)[nH]c2ccc(OC)cc12)C1=C(O)CC(c2ccccc2)CC1=O (stereo unspecified)	-6	5	0	61*	20	-2	66*
CCSc1nnc(SCC(=O)NC2CCCCC2)s1	/	/	/	5	/	/	/
CCCCNC(=O)Oc1cc(CCl)on1	3	5	1	/	-17	-8	/
O=[N+]([O-])c1cc([N+](=O)[O-])c(Oc2ccc(Cl)c3cccnc23)cc1NN1CCCCC1	/	/	/	-21	/	/	/
COc1cccc(NC(=O)CN(C)C(=O)CCCc2nc3ccccc3s2)c1	/	/	/	-10	/	/	/
CCOc1ccc(C(=O)NC(=S)Nc2cccc(S(=O)(=O)NC3=NCCC3)c2)cc1	6	-3	0	51*	20	-11	57*
COc1cc2ccccc2cc1C(=O)N/N=C/c1cccs1	/	/	/	55*	/	/	64*
COC(=O)C1=C(C)N(C)C(=O)/C1=C\c1ccco1	8	-6	0	-24	-2	-10	/
O=C(Nc1ccc(Cl)cc1C(=O)N1CCOCC1)c1cccc([N+](=O)[O-])c1	-5	/	1	/	3	0	/
c1ccc(OCCNc2nc(NCC3CC3)nc3cc(-c4ccccc4)sc23)cc1	/	/	/	57*	/	/	41*
COc1ccccc1-c1cc(C(F)(F)F)nc(S(=O)(=O)CCCC(=O)NC(C)C)n1	20	0	1	66*	2	-12	90*
O=C(Cn1cc[n+](CC(=O)c2ccc(Cl)cc2Cl)c1)c1ccc(Cl)cc1Cl	/	13	-2	60*	15	-5	44*
COc1cccc(-c2nnc(SCC(=O)Nc3cc(C)ccc3OC)n2N)c1	-3	-8	0	53*	1	-7	26
CCCCCc1cc(=O)oc2c(C(CCN(CC)CC)c3ccc(N(C)C)cc3)c(OC)cc(OC)c12 (stereo unspecified)	/	4	/	72*	6	-20	61*
CN(C)CC/C=C1/c2ccc(F)cc2Sc2ccc(Cl)cc21	/	/	/	44	/	/	/
CCC(C)NCCOCCOc1ccc(Cl)c2ccccc12 (stereo unspecified)	-6	-7	0	53*	-15	-33	45*
CCN(CC)CCOC(=O)/C=C/c1ccccc1	/	-1	0	1	2	-1	/
CCSC1=N/C(=C\c2ccc(C(=O)O)cc2)C(=O)S1	-4	9	1	-15	8	-5	/
O=C1c2cccc3cccc(c23)C(=O)N1c1cccnc1	-13	7	1	/	1	-3	/
SMILES	PKD1 kinase inh	Rad51 HR inh	PERK inh	H9c2 TAG inh	Hck-Nef inh	MDM2 E3 inh	TAG conf
Cc1cc(C)n(-c2nc3c(c(=O)[nH]c(=O)n3C)n2CC(O)COc2ccc(Cl)cc2Cl)n1 (stereo unspecified)	-3	0	0	82*	1	-1	74*
CCOc1c(Cl)cc(/C=C/C(=O)N(CC)CC(=O)NCc2cccs2)cc1OC	/	/	/	59*	/	/	43*
CC1(C)Cc2nc3sc4c(SCC(=O)NCc5ccco5)ncnc4c3cc2CO1	-5	1	-1	54*	3	-11	47*
O=C(O)CC1NC(=S)N(c2ccccc2)C1=O (stereo unspecified)	2	0	1	/	0	-3	/
Cc1ccc(C2NC(=O)c3ccccc3O2)cc1 (stereo unspecified)	/	/	/	0	/	/	/
CNC(=S)NN=C(C)CCCC(C)=NNC(=S)NC	/	/	/	71*	/	/	95*
O[C@H]1CN(CC2CCCCC2)[C@@H](c2ccc(Cl)cc2)C[C@@H]1n1cc(-c2ccc(F)cc2)nn1	/	/	/	51*	/	/	64*
COc1ccc(/C=C/C(=O)N[C@H](C(=O)O)C(C)C)cc1	0	2	0	-12	-16	-8	/
O=C(CSc1n[nH]c(-c2ccccc2Br)n1)NCCN1C(=O)CSC1=O	-4	-1	1	3	0	-7	/
O=C(COc1cccc(Cl)c1)Nc1ccc2c(c1)CCC2	-6	4	0	-10	-1	-1	/
O=C(Cn1nnc(-c2cccs2)n1)NNC(=O)c1ccccc1Cl	/	-18	-1	-1	8	-5	/
CSc1cccc(N2CC(C(=O)N(Cc3nnc(-c4ccccc4Cl)o3)C3CC3)CC2=O)c1 (stereo unspecified)	/	/	/	8	/	/	/
O=C(NCc1nnnn1-c1ccc(F)cc1)c1ccc([N+](=O)[O-])o1	/	/	/	65*	/	/	82*
CC(C)(C)NCCC(O)c1cc(C(F)(F)F)nc2c(C(F)(F)F)cccc12 (stereo unspecified)	/	/	/	65*	/	/	63*
Cc1ccc(NC(=O)Cn2nnc(-c3ccccc3NC(=O)c3cccs3)n2)cc1	-4	6	0	57*	2	-9	71*
